In ChEMBL document CHEMBL3860048 (J Med Chem, 2016):
Activity calls are given as the source filed them. No cut-off for these calls is given here. Where a SMILES comes first, the peptide text is derived from it. [ ]: non-standard residue; d: D form. Phe(4-Cl) = N[C@@H](Cc1ccc(Cl)cc1)C(=O)O; Phe(3-F) = N[C@@H](Cc1cccc(F)c1)C(=O)O; Phe(2-F) = N[C@@H](Cc1ccccc1F)C(=O)O; Arg(Me) = CNC(=N)NCCC[C@H](N)C(=O)O; Pip = O=C(O)[C@@H]1CCCCN1; NMeA = CN[C@@H](C)C(=O)O; Thz = O=C(O)[C@@H]1CSCN1; dNMeA = CN[C@H](C)C(=O)O; Aze = O=C(O)[C@@H]1CCN1; 2Abz = Nc1ccccc1C(=O)O; Aib = CC(C)(N)C(=O)O; azaGly = NNC(=O)O; βAla = NCCC(=O)O; Sar = CNCC(=O)O

Assays:
[1] = molecular target: KiSS-1 receptor (Homo sapiens, UniProt Q969F8); assay: Agonist activity at human KISS1R expressed in CHO/dhfr cells assessed as increase in intracellular Ca2+ levels measured for 180 secs by Fluo 3-AM dye based FLIPR assay; format: functional, cell-based
In short: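 CHO cells expressing human KISS1R; FLIPR recording of ligand-induced [Ca2+]i rise over time. Maximum response taken and expressed as percent of the response to a maximal concentration of metastin(45-54). EC50 = concentration giving half-maximal mobilization, from nonlinear regression of smoothed data. Reported as ratio to the metastin(45-54) EC50.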

[2] = molecular target: KiSS-1 receptor (Rattus norvegicus, UniProt Q924U1); assay: Agonist activity at rat KISS1R expressed in CHO/dhfr cells assessed as increase in intracellular Ca2+ levels measured for 180 secs by Fluo 3-AM dye based FLIPR assay; format: functional, cell-based
[3] = test system: Rattus norvegicus; assay: Inhibition of testosterone levels in CD(SD) rat assessed as plasma testosterone level <0.04 ng/ml at 0.03 nmol/hr, sc administered continuously for 6 days through alzet osmotic pump measured after 6 days by radio-immunoassay; format: functional, organism-based

Sequence of KiSS-1 receptor (Rattus norvegicus, UniProt Q924U1) (Q924U1 whole entry): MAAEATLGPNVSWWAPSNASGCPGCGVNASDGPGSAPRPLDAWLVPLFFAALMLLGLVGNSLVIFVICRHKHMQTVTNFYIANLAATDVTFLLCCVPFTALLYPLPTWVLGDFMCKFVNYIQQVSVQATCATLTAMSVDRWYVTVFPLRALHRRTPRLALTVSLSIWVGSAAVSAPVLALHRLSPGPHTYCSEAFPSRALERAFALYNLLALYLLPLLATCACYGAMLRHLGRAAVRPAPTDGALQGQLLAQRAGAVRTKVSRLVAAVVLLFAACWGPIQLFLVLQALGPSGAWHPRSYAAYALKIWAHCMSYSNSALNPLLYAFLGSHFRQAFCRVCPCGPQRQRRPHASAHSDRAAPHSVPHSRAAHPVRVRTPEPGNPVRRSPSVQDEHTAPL
Sequence of KiSS-1 receptor (Homo sapiens, UniProt Q969F8) (Q969F8 whole entry): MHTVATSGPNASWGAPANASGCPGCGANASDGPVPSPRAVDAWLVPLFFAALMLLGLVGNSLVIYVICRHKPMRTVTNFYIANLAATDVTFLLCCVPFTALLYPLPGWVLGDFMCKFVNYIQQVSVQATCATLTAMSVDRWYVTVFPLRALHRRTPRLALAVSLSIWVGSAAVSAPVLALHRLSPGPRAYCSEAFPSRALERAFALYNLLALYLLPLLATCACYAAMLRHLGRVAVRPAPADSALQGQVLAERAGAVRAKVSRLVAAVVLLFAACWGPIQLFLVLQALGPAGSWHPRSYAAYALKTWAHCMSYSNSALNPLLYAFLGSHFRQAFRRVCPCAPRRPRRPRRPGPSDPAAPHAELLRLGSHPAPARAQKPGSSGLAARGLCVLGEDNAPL

SMILES | EC50 [1] [nM] | EC50 [2] [nM] | inhibition [3]
CNC(=N)NCCC[C@H](NC(=O)[C@H](CC(C)C)NC(=O)NNC(=O)[C@H](Cc1ccccc1)NC(=O)[C@@H](NC(=O)[C@H](CC(N)=O)NC(=O)[C@@H](C)NC(=O)[C@@H](Cc1ccc(O)cc1)NC(C)=O)[C@@H](C)O)C(=O)N[C@@H](Cc1c[nH]c2ccccc12)C(N)=O | 2.7 | 16 | 
CNC(=N)NCCC[C@H](NC(=O)[C@H](CC(C)C)NC(=O)NNC(=O)[C@H](Cc1ccccc1)NC(=O)[C@@H](NC(=O)[C@H](CC(N)=O)NC(=O)[C@H](C)NC(=O)[C@@H](Cc1ccc(O)cc1)NC(C)=O)[C@@H](C)O)C(=O)N[C@@H](Cc1c[nH]c2ccccc12)C(N)=O | 1.2 | 6 | 
CNC(=N)NCCC[C@H](NC(=O)[C@H](CC(C)C)NC(=O)NNC(=O)[C@H](Cc1ccccc1)NC(=O)[C@@H](NC(=O)[C@H](CC(N)=O)NC(=O)[C@H](CCCCN)NC(=O)[C@@H](Cc1ccc(O)cc1)NC(C)=O)[C@@H](C)O)C(=O)N[C@@H](Cc1c[nH]c2ccccc12)C(N)=O | 1.6 | 6.8 | Active
CNC(=N)NCCC[C@H](NC(=O)[C@H](CC(C)C)NC(=O)NNC(=O)[C@H](Cc1ccc(F)cc1)NC(=O)[C@@H](NC(=O)[C@H](CC(N)=O)NC(=O)[C@@H](Cc1c[nH]c2ccccc12)NC(=O)[C@@H](Cc1ccc(O)cc1)NC(C)=O)[C@@H](C)O)C(=O)N[C@@H](Cc1c[nH]c2ccccc12)C(N)=O | 1.9 | 4.7 | Active
CNC(=N)NCCC[C@H](NC(=O)[C@H](CC(C)C)NC(=O)NNC(=O)[C@H](Cc1ccccc1)NC(=O)[C@@H](NC(=O)[C@H](CC(N)=O)NC(=O)[C@@H]1Cc2ccccc2CN1C(=O)[C@@H](Cc1ccc(O)cc1)NC(C)=O)[C@@H](C)O)C(=O)N[C@@H](Cc1c[nH]c2ccccc12)C(N)=O | 0.49 | 7 | 
CNC(=N)NCCC[C@H](NC(=O)[C@H](CC(C)C)NC(=O)NNC(=O)[C@H](Cc1ccccc1)NC(=O)[C@@H](NC(=O)[C@H](CC(N)=O)NC(=O)[C@H]1CCCN1C(=O)[C@@H](Cc1ccc(O)cc1)NC(C)=O)[C@@H](C)O)C(=O)N[C@@H](Cc1c[nH]c2ccccc12)C(N)=O | 5.8 | 110 | 
CNC(=N)NCCC[C@H](NC(=O)[C@H](CC(C)C)NC(=O)NNC(=O)[C@H](Cc1ccccc1)NC(=O)[C@@H](NC(=O)[C@H](CC(N)=O)NC(=O)[C@@H](CC(C)C)NC(=O)[C@@H](Cc1ccc(O)cc1)NC(C)=O)[C@@H](C)O)C(=O)N[C@@H](Cc1c[nH]c2ccccc12)C(N)=O | 2 | 12 | Active
CNC(=N)NCCC[C@H](NC(=O)[C@H](CC(C)C)NC(=O)NNC(=O)[C@H](Cc1cccc(F)c1)NC(=O)[C@@H](NC(=O)[C@H](CC(N)=O)NC(=O)[C@H](Cc1c[nH]c2ccccc12)NC(=O)[C@@H](Cc1ccc(O)cc1)NC(C)=O)[C@@H](C)O)C(=O)N[C@@H](Cc1c[nH]c2ccccc12)C(N)=O (Ac-[dY]WNT[Phe(3-F)][azaGly]L[Arg(Me)]W-NH2) | 0.073 | 1.2 | 
CNC(=N)NCCC[C@H](NC(=O)[C@H](CC(C)C)NC(=O)NNC(=O)[C@H](Cc1ccccc1)NC(=O)[C@@H](NC(=O)[C@H](CC(N)=O)NC(=O)c1ccccc1NC(=O)[C@@H](Cc1ccc(O)cc1)NC(C)=O)[C@@H](C)O)C(=O)N[C@@H](Cc1c[nH]c2ccccc12)C(N)=O (Ac-[dY][2Abz]NTF[azaGly]L[Arg(Me)]W-NH2) | 5.2 | 47 | 
CNC(=N)NCCC[C@H](NC(=O)[C@H](CC(C)C)NC(=O)NNC(=O)[C@H](Cc1cccc(F)c1)NC(=O)[C@@H](NC(=O)[C@H](CC(N)=O)NC(=O)C(C)(C)NC(=O)[C@@H](Cc1ccc(O)cc1)NC(C)=O)[C@@H](C)O)C(=O)N[C@@H](Cc1c[nH]c2ccccc12)C(N)=O (Ac-[dY][Aib]NT[Phe(3-F)][azaGly]L[Arg(Me)]W-NH2) | 1.2 | 7 | 
CNC(=N)NCCC[C@H](NC(=O)[C@H](CC(C)C)NC(=O)NNC(=O)[C@H](Cc1ccccc1)NC(=O)[C@@H](NC(=O)[C@H](CC(N)=O)NC(=O)CN(C)C(=O)[C@@H](Cc1ccc(O)cc1)NC(C)=O)[C@@H](C)O)C(=O)N[C@@H](Cc1c[nH]c2ccccc12)C(N)=O (Ac-[dY][Sar]NTF[azaGly]L[Arg(Me)]W-NH2) | 4.9 | 20 | 
CNC(=N)NCCC[C@H](NC(=O)[C@H](CC(C)C)NC(=O)NNC(=O)[C@H](Cc1ccccc1)NC(=O)[C@@H](NC(=O)[C@H](CC(N)=O)NC(=O)[C@@H]1CSCN1C(=O)[C@@H](Cc1ccc(O)cc1)NC(C)=O)[C@@H](C)O)C(=O)N[C@@H](Cc1c[nH]c2ccccc12)C(N)=O (Ac-[dY][Thz]NTF[azaGly]L[Arg(Me)]W-NH2) | 2.3 | 23 | 
CNC(=N)NCCC[C@H](NC(=O)[C@H](CC(C)C)NC(=O)NNC(=O)[C@H](Cc1ccccc1)NC(=O)[C@@H](NC(=O)[C@H](CC(N)=O)NC(=O)[C@@H](C)N(C)C(=O)[C@@H](Cc1ccc(O)cc1)NC(C)=O)[C@@H](C)O)C(=O)N[C@@H](Cc1c[nH]c2ccccc12)C(N)=O (Ac-[dY][dNMeA]NTF[azaGly]L[Arg(Me)]W-NH2) | 1.8 | 7.3 | 
CNC(=N)NCCC[C@H](NC(=O)[C@H](CC(C)C)NC(=O)NNC(=O)[C@H](Cc1ccccc1F)NC(=O)[C@@H](NC(=O)[C@H](CC(N)=O)NC(=O)[C@@H](Cc1c[nH]c2ccccc12)NC(=O)[C@@H](Cc1ccc(O)cc1)NC(C)=O)[C@@H](C)O)C(=O)N[C@@H](Cc1c[nH]c2ccccc12)C(N)=O (Ac-[dY][dW]NT[Phe(2-F)][azaGly]L[Arg(Me)]W-NH2) | 0.65 | 1.8 | 
CNC(=N)NCCC[C@H](NC(=O)[C@H](CC(C)C)NC(=O)NNC(=O)[C@H](Cc1cccc(F)c1)NC(=O)[C@@H](NC(=O)[C@H](CC(N)=O)NC(=O)[C@@H](Cc1c[nH]c2ccccc12)NC(=O)[C@@H](Cc1ccc(O)cc1)NC(C)=O)[C@@H](C)O)C(=O)N[C@@H](Cc1c[nH]c2ccccc12)C(N)=O (Ac-[dY][dW]NT[Phe(3-F)][azaGly]L[Arg(Me)]W-NH2) | 1.4 | 4.8 | 
CNC(=N)NCCC[C@H](NC(=O)[C@H](CC(C)C)NC(=O)NNC(=O)[C@H](Cc1ccccc1)NC(=O)[C@@H](NC(=O)[C@H](CC(N)=O)NC(=O)CCNC(=O)[C@@H](Cc1ccc(O)cc1)NC(C)=O)[C@@H](C)O)C(=O)N[C@@H](Cc1c[nH]c2ccccc12)C(N)=O (Ac-[dY][βAla]NTF[azaGly]L[Arg(Me)]W-NH2) | 3.3 | 11 | 

The next lines start with results.

EC50 [1] [nM] | EC50 [2] [nM] | SMILES | inhibition [3]
2.3 | 15 | CNC(=N)NCCC[C@H](NC(=O)[C@H](CC(C)C)NC(=O)NNC(=O)[C@H](Cc1ccccc1)NC(=O)[C@@H](NC(=O)[C@H](CC(N)=O)NC(=O)C1CN(C(=O)[C@@H](Cc2ccc(O)cc2)NC(C)=O)C1)[C@@H](C)O)C(=O)N[C@@H](Cc1c[nH]c2ccccc12)C(N)=O | 
2.8 | 11 | CNC(=N)NCCC[C@H](NC(=O)[C@H](CC(C)C)NC(=O)NNC(=O)[C@H](Cc1ccccc1)NC(=O)[C@@H](NC(=O)[C@H](CC(N)=O)NC(=O)[C@H](CCC(=O)O)NC(=O)[C@@H](Cc1ccc(O)cc1)NC(C)=O)[C@@H](C)O)C(=O)N[C@@H](Cc1c[nH]c2ccccc12)C(N)=O | Active
5.5 | 45 | CNC(=N)NCCC[C@H](NC(=O)[C@H](CC(C)C)NC(=O)NNC(=O)[C@H](Cc1ccccc1)NC(=O)[C@@H](NC(=O)[C@H](CC(N)=O)NC(=O)[C@H]1CCCN(C(=O)[C@@H](Cc2ccc(O)cc2)NC(C)=O)C1)[C@@H](C)O)C(=O)N[C@@H](Cc1c[nH]c2ccccc12)C(N)=O | 
1.1 | 7.4 | CNC(=N)NCCC[C@H](NC(=O)[C@H](CC(C)C)NC(=O)NNC(=O)[C@H](Cc1cccc(F)c1)NC(=O)[C@@H](NC(=O)[C@H](CC(N)=O)NC(=O)CNC(=O)[C@@H](Cc1ccc(O)cc1)NC(C)=O)[C@@H](C)O)C(=O)N[C@@H](Cc1c[nH]c2ccccc12)C(N)=O (Ac-[dY]GNT[Phe(3-F)][azaGly]L[Arg(Me)]W-NH2) | 
1.9 | 16 | CNC(=N)NCCC[C@H](NC(=O)[C@H](CC(C)C)NC(=O)NNC(=O)[C@H](Cc1ccccc1)NC(=O)[C@@H](NC(=O)[C@H](CC(N)=O)NC(=O)[C@@H]1CCN1C(=O)[C@@H](Cc1ccc(O)cc1)NC(C)=O)[C@@H](C)O)C(=O)N[C@@H](Cc1c[nH]c2ccccc12)C(N)=O (Ac-[dY][Aze]NTF[azaGly]L[Arg(Me)]W-NH2) | Active
4.4 | 43 | CNC(=N)NCCC[C@H](NC(=O)[C@H](CC(C)C)NC(=O)NNC(=O)[C@H](Cc1ccccc1)NC(=O)[C@@H](NC(=O)[C@H](CC(N)=O)NC(=O)[C@H](C)N(C)C(=O)[C@@H](Cc1ccc(O)cc1)NC(C)=O)[C@@H](C)O)C(=O)N[C@@H](Cc1c[nH]c2ccccc12)C(N)=O (Ac-[dY][NMeA]NTF[azaGly]L[Arg(Me)]W-NH2) | 
2.8 | 17 | CNC(=N)NCCC[C@H](NC(=O)[C@H](CC(C)C)NC(=O)NNC(=O)[C@H](Cc1ccccc1)NC(=O)[C@@H](NC(=O)[C@H](CC(N)=O)NC(=O)[C@@H]1CCCCN1C(=O)[C@@H](Cc1ccc(O)cc1)NC(C)=O)[C@@H](C)O)C(=O)N[C@@H](Cc1c[nH]c2ccccc12)C(N)=O (Ac-[dY][Pip]NTF[azaGly]L[Arg(Me)]W-NH2) | 
0.56 | 2.8 | CNC(=N)NCCC[C@H](NC(=O)[C@H](CC(C)C)NC(=O)NNC(=O)[C@H](Cc1ccc(Cl)cc1)NC(=O)[C@@H](NC(=O)[C@H](CC(N)=O)NC(=O)[C@@H](Cc1c[nH]c2ccccc12)NC(=O)[C@@H](Cc1ccc(O)cc1)NC(C)=O)[C@@H](C)O)C(=O)N[C@@H](Cc1c[nH]c2ccccc12)C(N)=O (Ac-[dY][dW]NT[Phe(4-Cl)][azaGly]L[Arg(Me)]W-NH2) | 
